# From ChEMBL document CHEMBL3046678, “Isolation and characterization of new p-Terphenyls with antifungal, antibacterial, and antioxidant activities from halophilic actinomycete Nocardiopsis gilva YIM 90087” (2013)
# What was measured:
# Fusarium graminearum = assay: Antifungal activity against Fusarium graminearum after 4 days by microdilution method; type: functional
# Procedure, shortened: (§1)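 Spores from 4-day-old cultures in PDB broth at 1 × 10^3 spores/mL, 96-well broth microdilution. Compounds in DMSO (final ≤5%), 2-fold serial dilutions 512–0.5 μg/mL. Incubated 28 °C, 4 days. DMSO negative control, nystatin positive control. Growth checked microscopically. MIC is the lowest concentration with complete inhibition. Experiments repeated three times.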
# [1] = Antioxidant activity assessed as ABTS radical scavenging activity at 1 mg/ml after 5 min by spectrophotometric analysis; type: functional
# Procedure, shortened: (§2)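 ABTS radical cation made from ABTS (7 mM) and potassium persulfate (2.45 mM), held 16 h in dark at room temperature, then 350 μL diluted to 25 mL with aqueous 80% EtOH. Sample added to 250 μL working solution, kept 5 min in dark at room temperature, A734 read. Scavenging % = [1 − (Ae − As)/Ac] × 100 against solvent control, triplicate.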
# Candida albicans = assay: Antifungal activity against Candida albicans after 4 days by microdilution method; type: functional; procedure, shortened: as §1
# [2] = system: Radical scavenging activity; assay: Antioxidant activity assessed as DPPH radical scavenging activity at 2 mg/ml after 30 min by spectrophotometric analysis; type: functional
# Procedure, shortened: (§3)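 DPPH stock diluted 1:20 in EtOH; 290 μL of this mixed with 10 μL sample, EtOH as negative control, vitamin C as positive control. Kept 30 min in dark, absorbance read at 517 nm. Scavenging % = [1 − (Ae − As)/Ac] × 100, where As is sample blank absorbance. Triplicate.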
# Fusarium avenaceum = assay: Antifungal activity against Fusarium avenaceum after 4 days by microdilution method; type: functional; procedure, shortened: as §1
# Bacillus subtilis = assay: Antibacterial activity against Bacillus subtilis after 24 hr by microdilution method; type: functional
# Procedure, shortened: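 Bacteria grown 18 h, diluted in LB broth to 1 × 10^5 CFU/mL in 96-well microplates. Compounds in DMSO, 2-fold serial dilutions 512 to 0.5 μg/mL final, DMSO ≤5%. Incubated 37 °C for 24 h, growth checked by microscope. MIC = lowest concentration giving complete growth inhibition. DMSO negative control, kanamycin positive control, three repeats.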
# Fusarium culmorum = assay: Antifungal activity against Fusarium culmorum after 4 days by microdilution method; type: functional; procedure, shortened: as §1
# [3] = Antioxidant activity assessed as ABTS radical scavenging activity at 2 mg/ml after 5 min by spectrophotometric analysis; type: functional; procedure, shortened: as §2
# [4] = system: Radical scavenging activity; assay: Antioxidant activity assessed as DPPH radical scavenging activity at 4 mg/ml after 30 min by spectrophotometric analysis; type: functional; procedure, shortened: as §3
# [5] = Antioxidant activity assessed as superoxide anion radical scavenging activity at 5 mg/ml after 5 min by spectrophotometric analysis; type: functional
# Procedure, shortened: (§4)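 Superoxide made by non-enzymatic NADH–PMS system, detected by NBT reduction. 200 μL mix of 150 μM NBT and 234 μM NADH in 16 mM Tris-HCl pH 8.0, plus 10 μL sample. Reaction started with 100 μL of 30 μM PMS in the same buffer, 5 min at room temperature, A560 read. % = [1 − (Ae − As)/Ac] × 100, triplicate.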
# [6] = system: Radical scavenging activity; assay: Antioxidant activity assessed as DPPH radical scavenging activity at 0.8 mg/ml after 30 min by spectrophotometric analysis; type: functional; procedure, shortened: as §3
# [7] = Antioxidant activity assessed as ABTS radical scavenging activity at 0.16 mg/ml after 5 min by spectrophotometric analysis; type: functional; procedure, shortened: as §2
# Escherichia coli = assay: Antibacterial activity against Escherichia coli after 24 hr by microdilution method; type: functional
# Procedure, shortened: (§5)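 Bacteria from 18-h cultures in LB broth at 1 × 10^5 CFU/mL, 96-well broth microdilution. Compounds in DMSO (final ≤5%), 2-fold serial dilutions from 512 to 0.5 μg/mL. Incubated 37 °C for 24 h. DMSO-only negative control, kanamycin positive control. Growth read by microscope. MIC is the lowest concentration giving complete growth inhibition. Three repeats.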
# Staphylococcus aureus = assay: Antibacterial activity against Staphylococcus aureus after 24 hr by microdilution method; type: functional; procedure, shortened: as §5
# [8] = Antioxidant activity assessed as ABTS radical scavenging activity at 0.5 mg/ml after 5 min by spectrophotometric analysis; type: functional; procedure, shortened: as §2
# Pyricularia oryzae = assay: Antifungal activity against Magnaporthe oryzae after 4 days by microdilution method; type: functional; procedure, shortened: as §1
# [9] = Antioxidant activity assessed as superoxide anion radical scavenging activity at 2 mg/ml after 5 min by spectrophotometric analysis; type: functional; procedure, shortened: as §4
# Aspergillus niger = assay: Antifungal activity against Aspergillus niger after 4 days by microdilution method; type: functional, organism-based; procedure, shortened: as §1
# Trichophyton verrucosum = assay: Antifungal activity against Trichophyton verrucosum after 4 days by microdilution method; type: functional, organism-based; procedure, shortened: as §1
molecule,measurement,setting,value
COc1ccc(-c2cc(O)c(-c3ccc(OC)cc3)c(OC)c2OC)cc1,MIC,Fusarium graminearum; 96 h,16 µg/mL
same,Activity,[1],68.6%
same,MIC,Candida albicans; 96 h,32 µg/mL
same,Activity,[2],54.9%
same,MIC,Fusarium avenaceum; 96 h,8 µg/mL
same,MIC,Bacillus subtilis,64 µg/mL
same,MIC,Fusarium culmorum; 96 h,128 µg/mL
COc1ccc(-c2c(OC)c(O)c(-c3ccc(OC)cc3)c3scnc23)cc1,Activity,[3],28.4%
same,Activity,[4],14.3%
C[C@@H]1NC(=O)[C@H](Cc2c[nH]c3ccccc23)NC1=O,Activity,[3],54.6%
O=C1O[C@H]([C@@H](O)CO)C(O)=C1O,Activity,[5],75.5%
same,Activity,[6],43.9%
same,Activity,[7],79.1%
NC[C@H]1O[C@H](O[C@H]2[C@H](O)[C@@H](O[C@H]3O[C@H](CO)[C@@H](O)[C@H](N)[C@H]3O)[C@H](N)C[C@@H]2N)[C@H](O)[C@@H](O)[C@@H]1O [KANAMYCIN],MIC,Escherichia coli,1 µg/mL
same,MIC,Bacillus subtilis,1 µg/mL
same,MIC,Staphylococcus aureus,4 µg/mL
CO[C@@H]1[C@@H](OC(N)=O)[C@@H](O)[C@H](Oc2ccc3c(O)c(NC(=O)c4ccc(O)c(CC=C(C)C)c4)c(=O)oc3c2C)OC1(C)C [NOVOBIOCIN],Activity,[8],78.2%
same,Activity,[2],47.7%
same,MIC,Pyricularia oryzae; 96 h,16 µg/mL
same,MIC,Bacillus subtilis,16 µg/mL
same,Activity,[9],77.9%
same,MIC,Staphylococcus aureus,64 µg/mL
NYSTATIN,MIC,Fusarium graminearum,4 µg/mL
same,MIC,Candida albicans,4 µg/mL
same,MIC,Fusarium avenaceum,1 µg/mL
same,MIC,Aspergillus niger,8 µg/mL
same,MIC,Pyricularia oryzae,8 µg/mL
same,MIC,Trichophyton verrucosum,4 µg/mL
same,MIC,Fusarium culmorum,1 µg/mL
